Bioassay records: PubChem, The Scripps Research Institute Molecular Screening Center
Only some compounds are listed: those with a hit (about 3.2% of all), similar ones and a draw of the others.
CHO parental Ca – signal in parental CHO cells, OX1R antagonist counter-screen | parental CHO-K1, ATP-induced calcium, Fluo-8 fluorescence | inhibition, % at 5.6 µM | 0.63% of 330,000 active;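 active = inhibition above that plate's mean sample inhibition plus 3 SD, cut at about 26% in these data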
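Test system: untransfected parental CHO cell line; also added: ATP stimulus; dosing: 5.6 µM, single dose; signal: calcium-sensitive Fluo-8 fluorescence; measure: percent inhibition of ATP-evoked calcium rise, normalized to controls; benchmarks: low control ATP plus DMSO, high control DMSO only; replication: one well per compound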
OX1R antag-1 – OX1R (human) antagonism; AID 485270; inhibition, % at 6.6 µM; 1.8% of 330,000 active; OX1R-expressing cells, FRET antagonist read-out; O43613; in the data active = inhibition mostly above about 38%, no sharp cut-off; inactive = mostly below about 40%
Target sequence (O43613 whole entry, looked up): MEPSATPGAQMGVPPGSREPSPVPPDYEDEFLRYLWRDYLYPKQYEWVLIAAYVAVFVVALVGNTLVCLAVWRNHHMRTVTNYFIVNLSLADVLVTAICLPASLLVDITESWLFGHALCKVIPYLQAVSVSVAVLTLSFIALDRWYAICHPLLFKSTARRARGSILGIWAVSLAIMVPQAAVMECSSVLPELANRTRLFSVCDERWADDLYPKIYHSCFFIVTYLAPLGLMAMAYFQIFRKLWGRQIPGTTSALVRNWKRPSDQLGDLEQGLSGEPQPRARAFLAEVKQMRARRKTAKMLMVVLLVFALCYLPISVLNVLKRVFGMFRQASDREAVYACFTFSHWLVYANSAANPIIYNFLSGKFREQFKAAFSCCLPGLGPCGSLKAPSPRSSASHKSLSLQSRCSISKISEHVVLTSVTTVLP
GPR7 antag – human neuropeptides B/W receptor 1 antagonism | P48145 | GPR7-expressing cells, fluorescence antagonist assay | inhibition, % at 4.4 µM | 1.1% of 290,000 active; in the data active = inhibition above about 16%, passing the limit was not always enough;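 also: cells stimulated with the agonist NPW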
Target sequence (P48145 whole entry, looked up): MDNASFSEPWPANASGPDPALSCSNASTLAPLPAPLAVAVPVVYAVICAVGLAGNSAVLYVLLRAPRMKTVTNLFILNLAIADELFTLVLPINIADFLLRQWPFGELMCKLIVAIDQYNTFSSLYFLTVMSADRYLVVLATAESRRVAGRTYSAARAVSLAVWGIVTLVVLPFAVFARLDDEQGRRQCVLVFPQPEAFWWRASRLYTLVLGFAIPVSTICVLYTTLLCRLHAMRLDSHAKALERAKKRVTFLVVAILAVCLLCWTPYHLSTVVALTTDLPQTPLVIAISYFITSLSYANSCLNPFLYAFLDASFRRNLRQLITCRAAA
TRPML3 agonist – agonists of human TRPML3 channel | 0.29% of 220,000 active | Q8TDD5 | HEK293 TRPML3-YFP, Fluo-8 calcium fluorescence; 100% = the carbachol control signal | AID 1448 | activation, % at 3 µM;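 active = activation above its plate's cutoff, the mean activation of the plate's test wells plus 3 SD, cut at about 12% in these data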
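Test system – HEK293 line with stable expression of human TRPML3-YFP channel · Control set – carbachol 87 µM final as high control (100%), DMSO as low control (0%) · Signal – Fluo-8 calcium dye fluorescence, ex 470-495, em 515-575 nm · Incubation – 1-h 37 °C dye load, 5-s basal, 120-s post-compound reads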
OX1R antag-2 – human HCRTR1 antagonism; CHO/OX1R cells, Fluo-8 calcium fluorescence, orexin A; inhibition, % at 5 µM; 0.43% of 330,000 active; AID 434989;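 active = inhibition above its plate's threshold, mean inhibition of all tested compounds on the plate plus 3 SD, cut at about 37% in these data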
TRPN1 ag – zebrafish TRPN1 (NompC) channel agonism. activation, % at 3 µM. AID 1424. HEK293 zebrafish TRPN1-YFP, Fluo-8 calcium fluorescence; 100% = response to 87 µM carbachol. 0.18% of 220,000 active;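 active = activation above its plate's cutoff, the mean activation of test wells on that plate plus 3 SD, cut at about 19% in these data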
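Material: zebrafish TRPN1-YFP in HEK293 cells; Doses: single test compound dose, 3 µM nominal, 0.3% DMSO; Timing: dye loading 1 h at 37 °C, then 30 min room temperature; Technique: intracellular calcium fluorescence with Fluo-8; Benchmarks: high carbachol 87 µM, low DMSO alone.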
TRPN1 ag 2 – activates zebrafish TRPN1, counter-screen for TRPML3 agonists. shares compounds with TRPML3 agonist. HEK293 zebrafish TRPN1-YFP, Fluo-8 calcium fluorescence; scaled: carbachol wells 100%, DMSO wells 0%. activation, % at 3 µM. 10% of 310 active. AID 1525;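 active = mean activation over replicates above a set limit taken from the earlier TRPN1 channel primary screen, cut at about 19% in these data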
TRPML3 confirm – confirmation of human TRPML3 channel agonists. shares compounds with TRPML3 agonist. HEK293 TRPML3-YFP, Fluo-8 calcium fluorescence; 100% set by carbachol, 0% by DMSO. activation, % at 3 µM. 80% of 310 active. AID 1526;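 active = activation above a set limit derived from the earlier primary screen, cut at about 12% in these data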
Large screens that a line does not name were inactive (follow-up assays come after a bar, where shown).

Cc1ccccc1CC(=O)Nc1ccon1	none (no result: TRPML3 agonist, TRPN1 ag)
O=S(=O)(c1ccc(Cl)cc1)N1CCN(S(=O)(=O)N2CCCCCC2)CC1	none
CCOC(=O)/C(C#N)=C1/C=CN(C)C(C)=N1	none
CCCc1c(C(=O)Nc2cc(C)on2)cnn1-c1ccccc1	none
Cc1cc(C)c(S(=O)(=O)N2CCOCC2)c(C)c1N(C)S(=O)(=O)c1ccccc1	none (no result: TRPML3 agonist, TRPN1 ag)
COc1ccc(C(=O)CSc2nnn(-c3cccc(NC(C)=O)c3)n2)cc1	TRPML3 agonist 12 | TRPN1 ag 2 inactive | TRPML3 confirm 21
CC1CCN(S(=O)(=O)c2ccc(C(C)C)cc2)CC1	TRPML3 agonist 68 | TRPN1 ag 2 inactive | TRPML3 confirm 118
CC(=O)c1cccc(NC(=O)CN(C)Cc2ccc(OC(F)F)cc2)c1	none
S=C1CCC(c2ccc(Cl)cc2)=NN1c1ccccc1	TRPML3 agonist 16 | TRPN1 ag 2 inactive | TRPML3 confirm inactive
O=C1c2ccccc2-c2onc3ccc(N4CCCC4)c1c23	TRPML3 agonist 14 (no result: CHO parental Ca, OX1R antag-1, OX1R antag-2) | TRPN1 ag 2 51 | TRPML3 confirm 39
CCCOc1cc(N(CC)CC)ccc1/C=C(/C#N)c1nc2ccc(C)cc2[nH]1	CHO parental Ca 75, TRPML3 agonist 13, OX1R antag-2 118 | TRPN1 ag 2 24 | TRPML3 confirm 13
CCOC(=O)C1CCN(C(=O)C(C)N(c2ccc(Oc3ccccc3)cc2)S(C)(=O)=O)CC1 (stereo unspecified)	TRPML3 agonist 22 (no result: CHO parental Ca, OX1R antag-1, OX1R antag-2) | TRPN1 ag 2 inactive | TRPML3 confirm 18
CC1CCN(S(=O)(=O)c2ccc(Br)s2)CC1	TRPML3 agonist 20 | TRPN1 ag 2 inactive | TRPML3 confirm 19
COc1ccc(N2CCN(C(=O)c3cn(Cc4ccccc4)nc3-c3cccnc3)CC2)cc1	none (no result: GPR7 antag, TRPML3 agonist, TRPN1 ag)
COC(=O)c1c(NC(=O)COC(=O)[C@@H](NS(=O)(=O)c2ccc(C)cc2)C(C)C)sc2c1CCC2	TRPML3 agonist 29 | TRPN1 ag 2 inactive | TRPML3 confirm 50
FC(F)Sc1ccc(NC(=S)NC2CCCC2)cc1	CHO parental Ca 60, TRPML3 agonist 12 | TRPN1 ag 2 20 | TRPML3 confirm inactive
Cc1ccc(S(=O)(=O)N2CCN(C)CC2)c(C)c1N(C)S(=O)(=O)c1ccc(Cl)cc1	TRPML3 agonist 77 | TRPN1 ag 2 inactive | TRPML3 confirm 58
O=C1C2C3C=CC(C3)C2C(=O)N1c1ccc(N2CCN(c3ccccn3)CC2)c([N+](=O)[O-])c1 (stereo unspecified)	CHO parental Ca 63, TRPML3 agonist 16 | TRPN1 ag 2 inactive | TRPML3 confirm 21
Nc1n[nH]c(N)c1N=Nc1cccc(F)c1	none
CC(c1ccccc1)N(NC(=O)C(O)(c1ccccc1)c1ccccc1)C(=O)c1ccccc1 (stereo unspecified)	TRPML3 agonist 13 | TRPN1 ag 2 inactive | TRPML3 confirm 65
OCCNCC(O)Cn1c2ccccc2c2ccccc21 (stereo unspecified)	none
Cc1ccc(NC(=O)CSc2nc(C)c(C)c(C)n2)cc1S(=O)(=O)N1CCOCC1	none (no result: GPR7 antag, TRPML3 agonist, TRPN1 ag)
O=S(=O)(N1CCCCC1)N1CCN(c2cc(Cl)ccc2Cl)CC1	TRPML3 agonist 19 | TRPN1 ag 2 inactive | TRPML3 confirm 96
C(#Cc1ccccc1)C[N+]1(CC#Cc2ccccc2)CCCCC1	none
CC1(C)OC(=O)N(CCc2ccccc2)C1(C)O (stereo unspecified)	none
Cc1ccc(N2CCN(S(=O)(=O)N3CCCCC3)CC2)c(C)c1	TRPML3 agonist 37 | TRPN1 ag 2 inactive | TRPML3 confirm 132
CCNC(=O)c1ccc(CSc2nc3ccccc3s2)cc1	none (no result: TRPML3 agonist, TRPN1 ag)
O=S(=O)(c1ccc(Cl)cc1Br)N1CCCCC1	TRPML3 agonist 15 | TRPN1 ag 2 inactive | TRPML3 confirm 27
Cc1ccc(S(=O)(=O)N2C(=S)SCC2(C)C)cc1	TRPML3 agonist 28 (no result: CHO parental Ca, OX1R antag-1, OX1R antag-2) | TRPN1 ag 2 inactive | TRPML3 confirm 47
COC(=O)Nc1cccn(Cc2c(Cl)cccc2Cl)c1=O	none
O=C(NCC(c1ccco1)N1CCN(c2ccccc2F)CC1)c1ccco1 (stereo unspecified)	none (no result: GPR7 antag, TRPML3 agonist, TRPN1 ag)
Cc1cc(C(C)(C)C)oc1C(=O)N(CC(=O)NC1CCCC1)Cc1ccccc1Cl	OX1R antag-1 89, TRPML3 agonist 33, OX1R antag-2 105 | TRPN1 ag 2 inactive | TRPML3 confirm 34
CC1CCN(S(=O)(=O)c2ccc3ccccc3c2)CC1	TRPML3 agonist 22 | TRPN1 ag 2 inactive | TRPML3 confirm 43
CCC(CC)CN1CCN=C1N(C)C	none (no result: TRPML3 agonist, TRPN1 ag)
CCc1cccc(CC)c1NC(=O)CN(CC(=O)O)CC(=O)O	none (no result: GPR7 antag, TRPML3 agonist, TRPN1 ag)
Cc1ccc(S(=O)(=O)N2CCC(C)CC2)c([N+](=O)[O-])c1	TRPML3 agonist 48 | TRPN1 ag 2 inactive | TRPML3 confirm 60
OC1(c2cccc(C(F)(F)F)c2)CCN(c2ncnc3c2[nH]c2ccc(F)cc23)CC1	none (no result: CHO parental Ca, OX1R antag-1, OX1R antag-2)
Cc1ccc(N2C(=O)C3C4C=CC(CNC(=S)Nc5ccc(F)cc5)(O4)C3C2=O)cc1 (stereo unspecified)	none
Cc1cc(NC(=O)COC(=O)C(Cc2ccccc2)NC(=O)c2ccco2)no1 (stereo unspecified)	TRPML3 agonist 18 | TRPN1 ag 2 22 | TRPML3 confirm 24
COc1ccc(OC)c(S(=O)(=O)Nc2cc(C)on2)c1	none (no result: TRPML3 agonist, TRPN1 ag)
O=C(Nc1c(S(=O)(=O)c2ccc(Cl)cc2)csc1Br)c1ccccc1Cl	TRPML3 agonist 33 | TRPN1 ag 2 inactive | TRPML3 confirm 44
Cc1cc(C)c(S(=O)(=O)N2CCCCC2)cc1N(C)S(=O)(=O)c1ccc(Cl)cc1	TRPML3 agonist 68 | TRPN1 ag 2 inactive | TRPML3 confirm 69
CCOc1ccc(-c2nnc(-c3cccs3)o2)cc1OCC	none
Cc1cc(C)n(-c2nc(C)nc(NCc3ccccc3)n2)n1	TRPML3 agonist 25 | TRPN1 ag 2 inactive | TRPML3 confirm 23
CC1CN(C/C(=N\O)C23CC4CC(CC(C4)C2)C3)CC(C)O1 (stereo unspecified)	none (no result: CHO parental Ca, OX1R antag-1, TRPML3 agonist, OX1R antag-2, TRPN1 ag)
CN1CCN(S(=O)(=O)c2ccc3ccccc3c2)CC1	none
Nc1ccccc1-c1nc2ccccc2s1	none
